Laboratory results from ChEMBL document CHEMBL1138570, “2-Acylhydrazino-5-arylpyrrole derivatives: synthesis and antifungal activity evaluation” (Eur J Med Chem, 2009).
In brackets after ≈: the same amount, converted by molar mass.

Assays:
Assay type in all cases: functional
Candida parapsilosis [1] = assay: Antimicrobial activity against Candida parapsilosis after 72 hrs by broth microdilution method; details: Lodderomyces parapsilosis
Method in brief: (§1)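 MFC: after MIC reading, a sample from each well was plated on Sabouraud dextrose agar and incubated 72 h at 35 °C. MFC was taken as the minimum concentration killing >99% of the original inoculum. The MIC step was NCCLS broth microdilution in MOPS-buffered RPMI 1640 (pH 7.0), with 2 ×10⁴ cells/mL, overnight at 35 °C.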

Nakaseomyces glabratus [2] = assay: Antimicrobial activity against Candida glabrata by broth microdilution method
Method in brief: (§2)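 MIC by NCCLS broth microdilution. Medium was RPMI 1640 with L-glutamine, buffered with 0.165 M MOPS at pH 7.0. Twofold drug dilutions ran 0.008–200 mg/L. Inoculum was set spectrophotometrically to 10⁶ CFU/mL, then diluted in medium to 2 ×10⁴ cells/mL. Plates were incubated overnight at 35 °C in humid air, agitated, and read visually and at 450 nm.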

Candida parapsilosis [3] = assay: Antimicrobial activity against Candida parapsilosis by broth microdilution method; details: Lodderomyces parapsilosis; method in brief: as §2
Candida albicans [4] = assay: Antimicrobial activity against Candida albicans ATCC 10231 by broth microdilution method; method in brief: as §2
Candida albicans [5] = assay: Antimicrobial activity against Candida albicans ATCC 10231 after 72 hrs by broth microdilution method; details: ATCC 10231, 72 h; method in brief: as §1
Pichia kudriavzevii [6] = assay: Antimicrobial activity against Candida krusei after 72 hrs by broth microdilution method; method in brief: as §1
Nakaseomyces glabratus [7] = assay: Antimicrobial activity against Candida glabrata after 72 hrs by broth microdilution method; method in brief: as §1
Pichia kudriavzevii [8] = assay: Antimicrobial activity against Candida krusei by broth microdilution method; method in brief: as §2

Compound | MIC (Nakaseomyces glabratus [2]) [µg/mL] | MIC (Candida parapsilosis [3]) [µg/mL] | MIC (Candida albicans [4]) [µg/mL] | MIC (Pichia kudriavzevii [8]) [µg/mL] | MFC (Candida parapsilosis [1]) [µg/mL] | MFC (Candida albicans [5]) [µg/mL] | MFC (Pichia kudriavzevii [6]) [µg/mL] | MFC (Nakaseomyces glabratus [7]) [µg/mL]
CCCC(=O)NNc1[nH]c(-c2ccc(OC)cc2)cc1C(=O)OCC | > 100 | 12.5 (≈ 36.2 µM) | 12.5 (≈ 36.2 µM) | 50 (≈ 145 µM) | > 100 | 12.5 (≈ 36.2 µM) | 100 (≈ 290 µM) | > 100
CC(=O)NNc1[nH]c(-c2ccccc2)cc1C#N | 6.25 (≈ 26 µM) | 3.12 (≈ 13 µM) | 3.12 (≈ 13 µM) | 3.12 (≈ 13 µM) | 12.5 (≈ 52 µM) | 3.12 (≈ 13 µM) | 6.25 (≈ 26 µM) | 12.5 (≈ 52 µM)
CCOC(=O)c1cc(-c2ccccc2)[nH]c1NNC(=O)CC | 6.25 (≈ 20.7 µM) | 6.25 (≈ 20.7 µM) | 3.12 (≈ 10.4 µM) | 12.5 (≈ 41.5 µM) | 25 (≈ 83 µM) | 12.5 (≈ 41.5 µM) | 25 (≈ 83 µM) | 12.5 (≈ 41.5 µM)
CCCC(=O)NNc1[nH]c(-c2ccc(C)cc2)cc1C(=O)OCC | > 100 | 25 (≈ 75.9 µM) | > 100 | > 100 | > 100 | > 100 | > 100 | > 100
CCOC(=O)c1cc(-c2ccc(C)cc2)[nH]c1NNC(C)=O | > 100 | 50 (≈ 166 µM) | > 100 | 100 (≈ 332 µM) | 50 (≈ 166 µM) | > 100 | > 100 | > 100
CCOC(=O)NNc1[nH]c(-c2ccccc2)cc1C(=O)OCC | 6.25 (≈ 19.7 µM) | 6.25 (≈ 19.7 µM) | 3.12 (≈ 9.83 µM) | 12.5 (≈ 39.4 µM) | 12.5 (≈ 39.4 µM) | 3.12 (≈ 9.83 µM) | 25 (≈ 78.8 µM) | 12.5 (≈ 39.4 µM)
CCOC(=O)c1cc(-c2ccccc2)[nH]c1NNC(C)=O | 12.5 (≈ 43.5 µM) | 50 (≈ 174 µM) | 12.5 (≈ 43.5 µM) | 50 (≈ 174 µM) | 100 (≈ 348 µM) | 12.5 (≈ 43.5 µM) | 50 (≈ 174 µM) | > 100
CCOC(=O)NNc1[nH]c(-c2ccc(Cl)cc2)cc1C(=O)OCC | > 100 | 12.5 (≈ 35.5 µM) | 25 (≈ 71.1 µM) | 50 (≈ 142 µM) | 12.5 (≈ 35.5 µM) | > 100 | > 100 | > 100
CCOC(=O)NNc1[nH]c(-c2ccc(C)cc2)cc1C(=O)OCC | 3.12 (≈ 9.42 µM) | 100 (≈ 302 µM) | 6.25 (≈ 18.9 µM) | 100 (≈ 302 µM) | > 100 | 6.25 (≈ 18.9 µM) | > 100 | 25 (≈ 75.4 µM)
CCC(=O)NNc1[nH]c(-c2ccc(OC)cc2)cc1C(=O)OC | 6.25 (≈ 19.7 µM) | 3.12 (≈ 9.83 µM) | 3.12 (≈ 9.83 µM) | 6.25 (≈ 19.7 µM) | 12.5 (≈ 39.4 µM) | 3.12 (≈ 9.83 µM) | 6.25 (≈ 19.7 µM) | 12.5 (≈ 39.4 µM)
CCOC(=O)NNc1[nH]c(-c2ccccc2)cc1C(=O)OC | 3.12 (≈ 10.3 µM) | 3.12 (≈ 10.3 µM) | 3.12 (≈ 10.3 µM) | 6.25 (≈ 20.6 µM) | 12.5 (≈ 41.2 µM) | 6.25 (≈ 20.6 µM) | 25 (≈ 82.4 µM) | 12.5 (≈ 41.2 µM)

More lines, main results first:

MIC (Nakaseomyces glabratus [2]) [µg/mL] | MIC (Candida parapsilosis [3]) [µg/mL] | MIC (Candida albicans [4]) [µg/mL] | MIC (Pichia kudriavzevii [8]) [µg/mL] | Compound | MFC (Candida parapsilosis [1]) [µg/mL] | MFC (Candida albicans [5]) [µg/mL] | MFC (Pichia kudriavzevii [6]) [µg/mL] | MFC (Nakaseomyces glabratus [7]) [µg/mL]
12.5 (≈ 34.6 µM) | 25 (≈ 69.2 µM) | 6.25 (≈ 17.3 µM) | 50 (≈ 138 µM) | CCOC(=O)c1cc(-c2ccc(OC)cc2)[nH]c1NNC(=O)CCOC | 100 (≈ 277 µM) | 6.25 (≈ 17.3 µM) | 100 (≈ 277 µM) | 100 (≈ 277 µM)
> 100 | 50 (≈ 127 µM) | > 100 | 50 (≈ 127 µM) | CCOC(=O)c1cc(-c2ccccc2)[nH]c1NNC(=O)Cc1ccc(OC)cc1 | > 100 | > 100 | > 100 | > 100
6.25 (≈ 18.9 µM) | 6.25 (≈ 18.9 µM) | 3.12 (≈ 9.42 µM) | 12.5 (≈ 37.7 µM) | CCOC(=O)c1cc(-c2ccccc2)[nH]c1NNC(=O)CCOC | 25 (≈ 75.4 µM) | 6.25 (≈ 18.9 µM) | 50 (≈ 151 µM) | 25 (≈ 75.4 µM)
6.25 (≈ 18.9 µM) | 12.5 (≈ 37.7 µM) | 3.12 (≈ 9.42 µM) | 25 (≈ 75.4 µM) | CCOC(=O)c1cc(-c2ccc(OC)cc2)[nH]c1NNC(=O)CC | 25 (≈ 75.4 µM) | 12.5 (≈ 37.7 µM) | 100 (≈ 302 µM) | 12.5 (≈ 37.7 µM)
> 100 | > 100 | > 100 | > 100 | CCCC(=O)NNc1[nH]c(-c2ccc(Cl)cc2)cc1C(=O)OCC | > 100 | > 100 | > 100 | > 100
12.5 (≈ 37.5 µM) | 25 (≈ 75 µM) | 3.12 (≈ 9.36 µM) | 50 (≈ 150 µM) | CCOC(=O)NNc1[nH]c(-c2ccc(OC)cc2)cc1C(=O)OC | > 100 | 6.25 (≈ 18.7 µM) | > 100 | 50 (≈ 150 µM)
6.25 (≈ 18 µM) | 6.25 (≈ 18 µM) | 3.12 (≈ 8.98 µM) | 12.5 (≈ 36 µM) | CCOC(=O)NNc1[nH]c(-c2ccc(OC)cc2)cc1C(=O)OCC | 25 (≈ 72 µM) | 3.12 (≈ 8.98 µM) | 100 (≈ 288 µM) | 25 (≈ 72 µM)
